Experimental findings from PubChem BioAssay AID2645 (Broad Institute, 2010) are described below.

For this assay, the system named is human washed platelets, cAMP competitive ELISA, 5 min. The experiment in a line: platelet cAMP elevation by compounds, confirmation, counter-screen for platelet activation inhibitor project, cell-based, competitive ELISA, PGE1 reference (AID 2645). The settings on record: at 10 µM; hits give high values. A digest of the protocol:
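schedule = 5 min compound treatment | system = washed donor platelets | repeats = duplicates | signal = competitive cAMP ELISA, platelet lysates, 0.5% Triton X-100, 0.1 M HCl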

The source made the active and inactive calls.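 How the source made its calls: active means cAMP rise above 50% of the positive control response, mean of two replicates; inactive means cAMP rise at or below 50% of control.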

As for `Cc1ccc(-n2c(N)c(C#N)c(-c3ccccc3)c(C#N)c2=O)cc1`, the cAMP induction, % of PGE1 is -16.7% (inactive).

In the case of `COc1ccc(/C=N/N(C)c2cc(=O)n(C)c(=O)[nH]2)cc1OC`, the cAMP induction, % of PGE1 is 136%. On to `O=c1[nH]c2c(s1)C=Nc1ccccc1N2`, for which the cAMP induction, % of PGE1 was 163%. Turning to `COC(=O)CS(=O)(=O)c1ccc2c(c1)CC(=O)N2`, the cAMP induction, % of PGE1 was 57.2%.

As for `CCC(CC)=N/N=C/c1c(O)n(CC)c2cc(C3=NNC(=O)CC3)ccc12`, the cAMP induction, % of PGE1 was 109%. `COc1cc2c(cc1OC)-c1cc(Nc3ccc(F)cc3)nc(=O)n1CC2`: the cAMP induction, % of PGE1 is 210%. Turning to `COc1cc2c(cc1OC)/C(=C/C(=O)c1ccc(NC(C)=O)cc1)NCC2`, the cAMP induction, % of PGE1 is 67.8%. As to `COc1cc2c(cc1OC)-c1cc(Nc3ccccc3C)nc(=O)n1CC2`, the cAMP induction, % of PGE1 is 638%. `Cc1[nH]c(=O)c(C#N)c(C)c1CSc1ncccn1`: the cAMP induction, % of PGE1 was 55.4%. Under `CCOc1cc(/C=N/NC(N)=O)cc(Br)c1OCC(=O)Nc1ccccc1C` stands 155%; under `COc1cc2c(cc1OC)-c1cc(N3CCCCCC3)nc(=O)n1CC2`, 83.7%. Regarding `COc1ccccc1-n1cc(-c2ccc(Cl)cc2)[nH]c1=O`, the cAMP induction, % of PGE1 was 32.2% (inactive).

For `COc1cc2c(cc1OC)-c1cc(N3CCc4ccccc43)nc(=O)n1CC2`, the cAMP induction, % of PGE1 is 74.8%. The value for `C/C(=N/NC(=O)C1CCCC1)c1ccc(NC(=O)C(F)(F)F)cc1` was -25% (inactive); that for `COc1ccccc1C(=O)Nc1c[nH]c(=O)[nH]c1=O` was 97.7%.

Regarding `O=C(Nc1cccc(NC(=O)c2ccccc2Cl)c1)c1ccco1`, the cAMP induction, % of PGE1 is -18.7% (inactive).
